Results on one molecule are retold here after ChEMBL document CHEMBL4825779, “Sulfur Analogues of Tyrosine in the Development of Triazene Hybrid Compounds: A New Strategy against Melanoma” (ACS Med Chem Lett, 2021).

Data set [1] in a line: Toxicity in BALB/c mouse assessed as lung tissue index at 12 mg/kg, iv administered 3 times for 1 week and measured at 2 days post-last injection (reference value: 8 +/-1). As to conditions: in vivo, 216 h, time 9 day. Type of data set: organism-based.
The nature of data set [2]: Toxicity in BALB/c mouse assessed as spleen tissue index at 12 mg/kg, iv administered 3 times for 1 week and measured at 2 days post-last injection (reference value: 6 +/-1). In kind it is organism-based. As to conditions: in vivo, 216 h, time 9 day.
The test system of a further data set is A-375. The data set is described as follows: Cytotoxicity against human A-375 cells assessed as reduction in cell viability incubated for 72 hrs by MTS assay. In kind it is functional, cell-based. As to conditions: A-375, 72 h. The procedure, abridged:
(§1)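 Cell lines: MNT-1 and A375 (human melanoma), B16F10 (murine melanoma) and HaCaT (human keratinocytes). Compounds incubated with cells for 72 h; IC50 reported in μM.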

The nature of data set [3]: Cytotoxicity against human MNT-1 cells assessed as reduction in cell viability incubated for 72 hrs by MTS assay. In kind it is functional, cell-based. As to conditions: MNT-1, 72 h. An outline of the steps:
as §1

The nature of data set [4]: Toxicity in BALB/c mouse assessed as kidney tissue index at 12 mg/kg, iv administered 3 times for 1 week and measured at 2 days post-last injection (reference value: 13 +/-1). Type of data set: organism-based. The settings on record: in vivo, 216 h, time 9 day.
Data set [5] can be described thus: Selectivity index, ratio of IC50 for human HaCaT cells to IC50 for mouse B16-F10 cells by MTS assay. Type of data set: toxicity. The settings on record: HaCaT cells and B16-F10 cells, read-out: Ratio IC50. The procedure, abridged:
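Human HaCaT keratinocytes and the melanoma line (human A375 or murine B16F10) were each incubated with compound for 72 h, and IC50 was determined in each line. Selectivity index is HaCaT IC50 divided by melanoma-line IC50.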

Data set [6] can be described thus: Toxicity in BALB/c mouse assessed as heart tissue index at 12 mg/kg, iv administered 3 times for 1 week and measured at 2 days post-last injection (reference value: 7 +/-1). Type of data set: organism-based. As to conditions: in vivo, 216 h, time 9 day.
Data set [7] can be described thus: Toxicity in BALB/c mouse assessed as liver tissue index at 12 mg/kg, iv administered 3 times for 1 week and measured at 2 days post-last injection (reference value: 22 +/-1). In kind it is organism-based. As to conditions: in vivo, 216 h, time 9 day.
A short description of data set [8]: Selectivity index, ratio of IC50 for human HaCaT cells to IC50 for human cells by MTS assay.
The nature of data set [9]: Half life in 80% human plasma by HPLC analysis. In kind it is ADME, cell-free. An outline of the steps: (§2)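 Stability run at 37 °C in PBS pH 7.4 or 80% human plasma. HPLC followed loss of parent and appearance of hydrolysis products over at least 3 half-lives. Decay fitted pseudo-first-order: kobs taken as the slope of ln(concentration) vs time, and t1/2 calculated from kobs.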

A short description of data set [10]: 1-Octanol/phosphate buffer apparent partition coefficient, logP of the compound measured after 30 mins by HPLC analysis. Type of data set: physicochemical.
For a further data set, the system named is B16-F10. The data set is described as follows: Cytotoxicity against mouse B16-F10 cells assessed as reduction in cell viability incubated for 72 hrs by MTS assay. The settings on record: B16-F10, 72 h. Type of data set: functional, cell-based. An outline of the steps: as §1
Data set [11] can be described thus: Selectivity index, ratio of IC50 for human HaCaT cells to IC50 for human MNT-1 cells by MTS assay.
Data set [12] is described as follows: Half life of the compound in PBS buffer at pH 7.4 by HPLC analysis. Type of data set: physicochemical. An outline of the steps: as §2
For the next data set, the target named is T1, Tyrosinase (Agaricus bisporus, UniProt O42713).
T1 sequence (O42713 whole entry): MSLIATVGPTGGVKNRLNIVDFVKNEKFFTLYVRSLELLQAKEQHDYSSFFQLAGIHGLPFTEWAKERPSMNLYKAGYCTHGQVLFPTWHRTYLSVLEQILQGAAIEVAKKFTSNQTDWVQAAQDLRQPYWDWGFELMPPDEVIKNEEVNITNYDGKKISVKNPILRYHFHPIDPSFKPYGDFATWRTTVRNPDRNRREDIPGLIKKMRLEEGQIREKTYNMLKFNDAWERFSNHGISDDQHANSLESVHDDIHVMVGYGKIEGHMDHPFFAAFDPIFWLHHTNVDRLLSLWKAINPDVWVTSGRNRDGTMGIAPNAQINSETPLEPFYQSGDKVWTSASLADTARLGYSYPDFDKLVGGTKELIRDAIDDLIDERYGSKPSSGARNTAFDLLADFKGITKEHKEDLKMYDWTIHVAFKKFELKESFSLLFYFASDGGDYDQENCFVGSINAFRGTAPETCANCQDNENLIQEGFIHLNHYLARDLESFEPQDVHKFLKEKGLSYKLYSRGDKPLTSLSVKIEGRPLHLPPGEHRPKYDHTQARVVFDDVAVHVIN
Briefly: Substrate activity at mushroom tyrosinase assessed as half-life of the compound by HPLC analysis. In kind it is ADME. An outline of the steps: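 Incubated with mushroom tyrosinase at 100 units/mL. Reaction followed by HPLC to derive substrate half-life (min).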

The subject of the next data set is HaCaT. The data set is described as follows: Cytotoxicity against human HaCaT cells assessed as reduction in cell viability incubated for 72 hrs by MTS assay. In kind it is cell-based. The procedure, abridged:
as §1

The nature of data set [13]: Haemolytic activity against human erythrocytes at 0.2 to 400 uM after 1 hr. In kind it is ADME, cell-based, Erythrocyte. The settings on record: dose 0.2-400 µM, read-out: Activity. The procedure, abridged:
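Human red blood cells exposed to compound at 0.2 to 400 μM for 1 h at 37 °C. Read-out: percentage hemolysis.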

Data set [14] can be described thus: Hepatotoxicity in BALB/c mouse assessed as gamma-GT level in plasma at 12 mg/kg, iv administered 3 times for 1 week and measured at 2 days post-last injection (reference value: 47 +/-9 U/L). The settings on record: in vivo, 216 h, time 9 day. Type of data set: toxicity, organism-based. An outline of the steps: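 BALB/c mice dosed intravenously at 12 mg/kg, 3 times per week for 1 week. Vehicle: PBS plus Cremophor (5% p/v); controls received vehicle only. Behaviour checked daily. Animals killed 2 days after the last injection; blood collected for γ-GT, and organs weighed for tissue index.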

For the molecule `CCOC(=O)c1ccc(/N=N/N(C)C(=O)NCCSc2ccc(O)cc2)cc1`, the Activity_index in [1] came out at 8; in data set [2], 6; in data set [4] it was 13; in data set [6], 7; in [7], 22. The IC50 in the data set on A-375 was 43.8 µM; in data set [3], 49.4 µM; in the data set with B16-F10, 51 µM; in the data set on HaCaT it was more than 100 µM. Also, the selectivity ratio in [5] amounted to 2. Further, the “Ratio IC50” value in [8] and in [11] was 2 each time. Moreover, the half-life was 1830 min in data set [9], more than 10 days in data set [12] and 3.7 min at Tyrosinase. Moreover, in data set [10], the logD at 0.5 h was 4.08. The hemolysis at 1 h, up to 400 µM in data set [13] was less than 1%. Also, in data set [14], the Activity came to 57 U/L.
